Source: PubChem BioAssay (several laboratories)
The list is not random: actives were taken first. Their share in the collection is about 2.2%.
Runt-CBFb FRET: blocks binding of human RUNX1 Runt domain to CBFb | Q01196+Q13951 | Cerulean-Runt/Venus-CBFb FRET ratio 530/480, 1 h | inhibition, % at 20 µM | 220,000 tested, 0.46% active;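 active = inhibition over about 50% at 20 µM in the single-dose screen, limit read from the data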
Target sequence (Q01196 whole entry, looked up, the tested form may be a part): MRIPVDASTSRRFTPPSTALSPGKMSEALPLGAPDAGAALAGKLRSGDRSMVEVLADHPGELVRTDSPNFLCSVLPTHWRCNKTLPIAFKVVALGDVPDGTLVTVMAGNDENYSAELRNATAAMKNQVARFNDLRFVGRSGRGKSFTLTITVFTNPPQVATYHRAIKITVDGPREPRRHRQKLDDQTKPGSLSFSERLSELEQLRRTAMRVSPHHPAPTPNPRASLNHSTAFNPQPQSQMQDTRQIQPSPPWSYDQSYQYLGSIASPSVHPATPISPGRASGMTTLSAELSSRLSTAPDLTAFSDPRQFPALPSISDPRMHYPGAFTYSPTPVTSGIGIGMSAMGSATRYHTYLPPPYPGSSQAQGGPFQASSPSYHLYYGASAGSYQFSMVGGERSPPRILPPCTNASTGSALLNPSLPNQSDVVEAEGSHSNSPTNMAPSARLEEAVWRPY
Target sequence (Q13951 whole entry, looked up, the tested form may be a part): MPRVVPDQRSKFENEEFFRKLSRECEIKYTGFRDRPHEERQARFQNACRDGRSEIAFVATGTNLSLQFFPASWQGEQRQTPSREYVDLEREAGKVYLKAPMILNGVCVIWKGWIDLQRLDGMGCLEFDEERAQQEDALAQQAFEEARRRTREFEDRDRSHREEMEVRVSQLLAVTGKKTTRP
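Schedule: protein complex preformed 1 h, compound exposure 1 h, room temperature, dark; test system: Cerulean-labeled Runt domain protein; amount: 100 nM per protein; buffer or medium: Tris 50 mM pH 7.5, KCl, K2SO4, 0.01% BSA; read-out: loss of energy transfer signal; detection: FRET fluorescence; controls: 5 µM unlabeled CBFb as full-inhibition high control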
Runt-SMMHC FRET: inhibitors of human RUNX1 Runt domain binding to CBFb-SMMHC; Q01196+Q13951; Cerulean-Runt/Venus-CBFb-SMMHC FRET ratio 530/480, 1 h; inhibition, % at 20 µM; 220,000 tested, 0.74% active;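 active = mean inhibition across duplicate retests at 20 µM reaching about 50%, limit read from the data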;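 also: inhibitors lower the FRET ratio by blocking Runt binding to CBFb-SMMHC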
eIF4E-4G inh: inhibitors of eIF4E and eIF4G interaction in translation initiation; P63073+Q04637; TR-FRET eIF4E-eIF4GI(517-606) binding, 2 h; 220,000 tested, 0.37% active; inhibition, % at 21.7 µM;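 active = inhibition above about 30%, limit read from the data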
Hck Nef HTS: human Hck-Nef kinase inhibition; inhibition, % at 20 µM; 220,000 tested, 0.68% active; Recombinant Hck-YEEI plus Nef, Z-Lyte FRET kinase assay;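 active = Hck-Nef kinase inhibition above about 50%, limit read from the data; inactive = inhibition below that limit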
RanGTP-Impb inh: disruptors of Ran-importin-beta complex formation – biochemical, FRET, CFP-Ran, YFP-importin-beta, homogeneous, primary screen | cell-free CFP-Ran/YFP-importin-beta FRET ratio | AID 2216 | 300,000 tested, 1.1% active | inhibition, % (concentration not given with the values);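 active = more than half of the replicate wells show a fall in the fluorescence ratio signal beyond about 16%, limit read from the data, passing the limit was not always enough; inconclusive = exactly half of the replicate wells pass the set limit; inactive = fewer than half of replicates pass the limit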
PERK inh: inhibitors of human PERK kinase; inhibition, % at 5.6 µM; 220,000 tested, 0.17% active; CHO PERK-DD fusion, SEAP luminescence translation reporter; Q9NZJ5;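 active = inhibition above the mean inhibition of all tested compounds plus 3 SD, set separately per screening campaign, cut at about 2.9% in these data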;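 also: PERK kinase domain activated by AP20187 dimerizer at 100 nM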
Hits are given with their value; - = inactive; ? = inconclusive; . = not tested or not shown; + = active, no number; [ ] = remark or other dose.

SMILES	Runt-CBFb FRET	Runt-SMMHC FRET	eIF4E-4G inh	Hck Nef HTS	RanGTP-Impb inh	PERK inh
C[C@]12C=CC(=O)C=C1CC[C@@H]1C2=CC[C@]2(C)[C@@H](C(=O)CN3CCN(c4cc(N5CCCC5)nc(N5CCCC5)n4)CC3)CC[C@@H]12	.	.	.	.	65	.
COc1ccc(NC(=O)NNc2cc(N3CCOCC3)nc(N3CCOCC3)n2)cc1	-	-	-	-	66	-
Cc1ccc2nc(NCC(N)=O)nc(-c3ccccc3)c2c1	-	-	-	-	19.9	-
Cc1cc(NC(=O)c2sccc2C)n(-c2nc3ccccc3[nH]2)n1	-	-	-	-	-	-
COC(=O)C1=CN(C)C=C(C(=O)OC)C1c1ccccc1Cl	-	83	-	70	87	-
CNC(=O)c1c(NC(=O)c2ccc(S(=O)(=O)N3CCCCC3)cc2)sc2c1CCN(C(C)C)C2	.	.	.	.	93	.
CCC(=O)Nc1nc(C)c(-c2csc(Nc3ccc(C(=O)O)cc3)n2)s1	.	.	.	.	-	.
COCCNC(=O)/C(C#N)=C/c1c(N2CCN(c3cccc(Cl)c3)CC2)nc2c(C)cccn2c1=O	.	.	.	.	-	.
Cc1nsc(N)c1C(=O)O	-	-	-	-	-	3.4
CCOCCCn1c(=N)c(C(=O)Nc2cc(C)on2)cc2c(=O)n3ccccc3nc21	.	.	.	68.4	.	-
CCOC(=O)c1c(C#N)cnn1-c1ccc(C)cc1	-	-	-	-	-	-
CCN(CC)c1ccc(/C=c2\sc3nc4ccccc4n3c2=O)c(O)c1	-	92	-	68	135	-
CC(C)(C)OC(=O)N[C@@H](COCc1ccccc1)C(=O)N[C@@H](CO)[C@H](O)[C@@H]1C[C@@H]1C(=O)NC1CC1	.	.	.	.	-	.
O=C(Nc1ccc(S(=O)(=O)Nc2nccs2)cc1)c1cccc(N2C(=O)c3ccccc3C2=O)c1	-	-	-	-	-	-
CCN(CC)CCN(CC(=O)N(C1CCCCC1)C1CCCCC1)C(=O)c1ccco1	-	-	-	-	-	-
CCCCn1nc(NC(=O)COC)c2cc3ccc(C)cc3nc21	.	.	.	.	-	.
CC(=O)NNc1cc(N2CCOCC2)nc(N2CCOCC2)n1	-	86	-	-	83	-
Cc1cc(NS(=O)(=O)c2ccc(NC(=O)c3cc4c(=O)n5ccccc5nc4s3)cc2)nc(C)n1	-	74	-	-	-	-
Cc1nnc(SCC(=O)NNC(=O)c2ccco2)s1	.	.	.	.	-	.
COc1ccc(CNC(=O)c2ccc(=O)oc2)cc1OC	-	-	-	56.8	-	-
COc1cc2[nH]c3c(Cl)ncnc3c2cc1OC	-	-	-	-	-	-
CCn1c2ccccc2c2nc3cc(S(=O)(=O)N4CCOCC4)ccc3nc21	-	-	48	-	-	-
Cc1cc(C)c2nc3nc(C)c(C)cc3c(N)c2c1	-	92	-	-	-	-
O=C(O)c1cccc(-n2cccc2/C=C2/NC(=O)N(c3cccc(Cl)c3)C2=O)c1	-	-	-	-	-	-
CCOC(=O)c1sc2nc3c(SCCC#N)cc(C(=O)c4cc(F)ccc4O)cn3c(=O)c2c1C	-	-	-	-	-	-
SMILES	Runt-CBFb FRET	Runt-SMMHC FRET	eIF4E-4G inh	Hck Nef HTS	RanGTP-Impb inh	PERK inh
Cc1ccc(C(C(=O)NC(C)(C)C)N(Cc2cccs2)C(=O)c2ccc3c(c2)OCCO3)cc1 (stereo not drawn)	-	-	-	-	-	-
N=c1c(S(=O)(=O)c2ccc(Cl)cc2)cc2c(=O)n3ccccc3nc2n1CC1CCCO1 (stereo not drawn)	.	.	.	.	112	.
O=C(OCCOCCN=C1NS(=O)(=O)c2ccccc21)C1CC(=O)N(c2ccccc2)C1 (stereo not drawn)	-	-	-	-	-	-
N#Cc1c2c(c(NCCN3CCOCC3)n3c1nc1ccccc13)CCCC2	50.1	111.4	-	-	45.4	-
O=C(NC1CC1)c1cc2c(s1)-c1ccccc1OC2	-	-	-	-	-	-
Cc1cccc(NC(=O)CN2C(=O)S/C(=C\c3ccc(O)c([N+](=O)[O-])c3)C2=O)c1	-	-	-	61	-	-
O=C1NC(=Nc2ccccc2)S/C1=C\C=C\c1ccco1	-	-	-	-	-	-
Cc1c(OC(=O)c2ccc([N+](=O)[O-])cc2)c2c(c[n+]1C)COC(C)(C)OC2	-	-	40.5[fluorescence artefact?]	-	?	-
COC(=O)c1ccc(NC(=O)C(=O)N2CCN(C(=S)Nc3cccc(C)c3C)CC2)cc1	-	-	-	-	?	-
COC(=O)c1c(N2C(=O)Nc3ccccc3N2O)sc(C)c1C	-	-	-	-	-	-
Cc1cccc(OCC(=O)O/N=C(\N)Cc2ccc([N+](=O)[O-])cc2)c1	-	-	-	-	-	-
c1ccc(-c2nnc(-c3ccncc3)o2)cc1	-	-	-	-	-	-
CCc1cc2c(CN3CCN(Cc4ccccc4)CC3)cc(=O)oc2cc1O	.	.	.	.	87.7	.
CC1CC1C(=O)OCC(=O)NCc1ccc(Cl)cc1Cl (stereo not drawn)	-	-	-	-	-	-
N#Cc1c2ccccc2nc2ccccc12	-	97.9	-	-	18.2	-
CC(C)N1CCc2c(sc(NC(=O)Cc3ccccc3)c2C(N)=O)C1	.	.	.	.	140	.
CCCCc1cc(=O)oc2cc(O)ccc12	-	86	-	115	-	-
Cn1cnnc1SCC(=O)c1c[nH]c2ccccc12	-	-	-	-	31.3	-
NC(=O)CSCc1nc2ccccc2s1	-	-	-	-	-	-
FC(F)(F)c1ccccc1-n1c(CN2CCCCC2)n[nH]c1=S	-	-	85	-	-	-
COc1ccc2cc3c(N)nn(C(=O)c4ccc(F)cc4)c3nc2c1	-	-	-	-	-	-
Cc1cccc(N(C)S(=O)(=O)c2nnc(NC(=O)c3ccco3)s2)c1	.	.	.	.	175.8	.
CCN(CC(=O)NCc1ccc(F)cc1)CC(=O)Nc1ccc(S(=O)(=O)N2CCCC2)cc1	-	-	-	-	17.0	-
C=C1c2cc(C)c(C)cc2NC(=O)N1c1ccccc1	-	60.2	-	-	-	-
CCCCN(CC)Cc1c(O)ccc2c3c(c(=O)oc12)CCC3	-	73.2	-	+	-	-
SMILES	Runt-CBFb FRET	Runt-SMMHC FRET	eIF4E-4G inh	Hck Nef HTS	RanGTP-Impb inh	PERK inh
C1CCC(c2nn3c(-c4n[nH]c5c4CCC5)nnc3s2)CC1	-	-	-	-	-	-
CCN1C(=NCCc2cccs2)N[C@@H](c2cccs2)C(C(=O)OC)=C1C	.	.	.	.	31	.
CCN1CCN(C2=CC3=CC(=C(C#N)C#N)CCC3CC2)CC1 (stereo not drawn)	-	86	-	-	.	-
COc1ccc(S(=O)(=O)Nc2cc(C(C)C)c(O)cc2C)cc1	-	-	-	-	-	-
Cc1cc(NC(=O)Cn2c(=O)oc3ccc(Cl)cc32)no1	.	.	.	.	-	.
Cn1c(SCc2ccccc2F)nnc1-c1cnccn1	-	-	-	-	-	-
